Data published in ChEMBL document CHEMBL4368903, “Identification of GSK3186899/DDD853651 as a Preclinical Development Candidate for the Treatment of Visceral Leishmaniasis” (J Med Chem, 2019).
Values after ≈ are worked out from the molar mass of the structure shown. Active and inactive are the calls of the source. The rule behind the calls is not given here.

Assays:
Leishmania donovani [1] = assay: Antileishmanial activity against Leishmania donovani […] in human THP1 cells by intramacrophage assay; type: functional, organism-based; conditions: Leishmania donovani, THP-1
[2] = Intrinsic clearance in CD1 mouse liver microsomes at 0.5 uM after 3 to 30 mins in presence of NADPH by UPLC-MS/MS analysis; type: ADME, Microsome
Summary of the method: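 0.5 μM compound with female CD1 mouse or human liver microsomes, started with excess NADPH in 50 mM potassium phosphate pH 7.4. Aliquots at 0, 3, 6, 9, 15 and 30 min quenched in acetonitrile with internal standard. UPLC-MS/MS; rate constant from exponential decay of compound/IS ratio. Verapamil as positive control.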

[3] = Kinetic aqueous solubility of the compound in phosphate buffer at pH 7.4 by CLND assay; type: physicochemical; conditions: phosphate buffer, read-out: Kinetic_solubility
Summary of the method: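 From 10 mM DMSO stock diluted 1:20 into pH 7.4 PBS, equilibrated 1 h at RT, filtered. Filtrate quantified by calibrated flow-injection CLND. Dynamic range 1–500 μM.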

[4] = Solubility of compound in fasted simulated intestinal fluid at 1 mg after 4 hrs by HPLC-UV analysis; type: physicochemical; conditions: fasted simulated intestinal fluid
Summary of the method: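 1 mg solid shaken in 1 mL FaSSIF (3 mM sodium taurocholate, 0.75 mM lecithin, phosphate buffer pH 6.5) at 900 rpm for 4 h at room temperature, then filtered. Supernatant quantified by HPLC-UV against single-point DMSO calibration. Range 1–1000 μg/mL.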

[5] = Dissociation constant, pKa of the compound by UV-spectroscopy; type: physicochemical
Summary of the method: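 Sirius T3 acid–base titration with UV read-out: 5 μL of 10 mM sample, absorbance over 54 pH values in about 5 min. Methanol cosolvent with Yasuda–Shedlovsky extrapolation used when precipitation occurred.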

Leishmania donovani [6] = assay: Antileishmanial activity against Leishmania donovani LV9 amastigotes infected in BALB/c mouse assessed as suppression of parasite load within liver at 25 mg/kg, po administered bid for 10 days relative to control; type: functional
Summary of the method: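 Female BALB/c mice, 5 per group, infected i.v. with about 2×10^7 L. donovani LV9 amastigotes harvested from infected hamster spleen. Oral dosing starts day 7 post-infection, in 0.5% HPMC/0.4% Tween 80/0.5% benzyl alcohol, or 10% DMSO/60% PEG400/30% water for the 5-day 50 mg/kg regimen. Dosing solutions made fresh daily. Killed day 14 (5-day) or 19 (10-day). Liver smears give LDU (amastigotes/500 nucleated cells × organ weight). Mean LDU compared with vehicle control gives % suppression.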

Cytochrome P450 3A4 = Cytochrome P450 3A4 (Homo sapiens, UniProt P08684); assay: Inhibition of CYP3A4 in human liver microsomes using midazolam as substrate preincubated for 20 mins followed by substrate addition and measured after 5 mins by LC-MS/MS analysis; type: ADME
Summary of the method: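 Pooled human liver microsomes (final 0.1 mg/mL) with midazolam marker substrate, monitoring CYP3A4-specific metabolite. Test compound at eight concentrations, 0.1–100 μM, final organic ≤0.5%. Preincubated at 37 °C for 20 min, then substrate or cofactor added and incubated 5 min at 37 °C. Stopped with ice-cold acetonitrile; LC-MS/MS read-out gives pIC50.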

[7] = Mutagenicity in Salmonella typhimurium at 1500 ug/plate by Ames test; type: toxicity; conditions: salmonella enterica subsp. enterica serovar typhimurium
Lymphoma cell line = assay: Clastogenicity in mouse Lymphoma cells at 5 ug/ml; type: toxicity, cell-based
[8] = biological target: Voltage-gated inwardly rectifying potassium channel KCNH2 (Homo sapiens, UniProt Q12809); assay: Inhibition of human ERG by patch clamp assay
[9] = Toxicity in Crl:WI(Han) rat at 100 to 1000 mg/kg/day, po via gavage for 7 days; type: organism-based; conditions: in vivo, 168 h
Summary of the method: (§1)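 Male Crl:WI(Han) rats received compound by oral gavage in a 7-day repeat-dose study at 100, 300 and 1000 mg/kg/day. Endpoints were in-life clinical signs (food consumption, body weight, piloerection), macroscopic observations, histopathology, clinical pathology and liver gene expression profiling.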

[10] = Toxicity in Crl:WI(Han) rat assessed as reduction in food consumption at 1000 mg/kg/day, po via gavage for 7 days; type: organism-based; conditions: in vivo, 168 h; summary of the method: as §1
[11] = Toxicity in Crl:WI(Han) rat assessed as piloerection at 1000 mg/kg/day, po via gavage for 7 days; type: organism-based; conditions: in vivo, 168 h; summary of the method: as §1
[12] = Toxicity in Crl:WI(Han) rat assessed as irregular breathing at 1000 mg/kg/day, po via gavage for 7 days; type: organism-based; conditions: in vivo, 168 h
Summary of the method: (§2)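 Male Crl:WI(Han) rats given oral gavage daily for 7 days at 100, 300 and 1000 mg/kg/day. Clinical signs, macroscopic findings, clinical pathology versus controls, and a liver gene expression panel for hepatic toxicity mechanisms.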

[13] = Toxicity in Crl:WI(Han) rat assessed as multiple organ changes at 1000 mg/kg/day, po via gavage for 7 days by histological analysis; type: organism-based; conditions: in vivo, 168 h; summary of the method: as §1
[14] = Toxicity in Crl:WI(Han) rat assessed as pancreas vacuolation at 300 mg/kg/day, po via gavage for 7 days by histological analysis; type: organism-based; conditions: in vivo, 168 h; summary of the method: as §1
[15] = Toxicity in Crl:WI(Han) rat assessed as kidney vacuolation at 300 mg/kg/day, po via gavage for 7 days by histological analysis; type: organism-based; conditions: in vivo, 168 h; summary of the method: as §1
[16] = Toxicity in rabbit cardiac ventricular wedge assessed as QT shortening at 10 uM relative to control; type: tissue-based, Oryctolagus cuniculus, Cardiac ventricle
[17] = Cardiotoxicity in Crl:WI(Han) rat up to 600 mg/kg, po via gavage; type: toxicity, organism-based; conditions: in vivo
[18] = Therapeutic index, ratio of fCmax in conscious unrestrained telemetered Crl:WI(Han) rat at 300 mg/kg/day, po via gavage for 7 days measured on day 1 to fCmax in Leishmania donovani LV9 amastigotes infected BALB/c mouse at 25 mg/kg, po administered bid for 10 days measured on day 1; type: organism-based; conditions: in vivo, read-out: TI
Summary of the method: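 Index = free Cmax on day 1 of the rat cardiovascular study / free Cmax on day 1 of the mouse efficacy model. Rat arm: conscious, unrestrained, telemetered male CRL:WI(Han) rats given a single oral dose (up to 1000 mg/kg). Mouse arm: female BALB/c infected i.v. with L. donovani LV9 amastigotes, dosed orally twice daily from day 7 post-infection in 0.5% HPMC, 0.4% Tween 80, 0.5% benzyl alcohol.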

[19] = biological target: Cyclin-dependent kinase 2 (Homo sapiens) (UniProt P24941); assay: Inhibition of human CDK2 by kinobeads-based assay
[20] = Toxicity in Crl:WI(Han) rat assessed as drug tolerability dose at 100 to 1000 mg/kg/day, po via gavage for 7 days; type: organism-based; conditions: in vivo, read-out: Activity
Summary of the method: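 Male Crl:WI(Han) rats dosed by oral gavage once daily in a 7-day repeat-dose study at 100, 300 and 1000 mg/kg/day. Tolerated doses judged from in-life and clinical signs, macroscopic observations, histopathology, clinical pathology and liver gene expression profiling versus controls.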

[21] = Ratio of AUC (0 to 24 hrs) in conscious unrestrained telemetered Crl:WI(Han) rat at 300 mg/kg/day, po via gavage for 7 days measured on day 7 to AUC (0 to 24 hrs) in Leishmania donovani LV9 amastigotes infected BALB/c mouse at 25 mg/kg, po administered bid for 10 days measured on day 10; type: ADME, organism-based; conditions: in vivo, read-out: TI
Summary of the method: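 Index = AUC0–24 on day 7 of the rat study / AUC0–24 on day 10 of the mouse efficacy model. Rat arm: male Crl:WI(Han) rats, oral gavage once daily for 7 days at 100, 300 or 1000 mg/kg/day. Mouse arm: female BALB/c infected i.v. with ~2×10^7 L. donovani LV9 amastigotes, dosed orally twice daily for 10 days from day 7 post-infection in 0.5% HPMC, 0.4% Tween 80, 0.5% benzyl alcohol.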

[22] = Toxicity in Crl:WI(Han) rat assessed as stomach distension at 100 to 1000 mg/kg/day, po via gavage for 7 days; type: organism-based; conditions: in vivo, 168 h; summary of the method: as §1
CYP1A1 = assay: Toxicity in Crl:WI(Han) rat assessed as increase in CYP1A1 gene expression in liver at 100 to 1000 mg/kg/day, po via gavage for 7 days; type: organism-based; conditions: Crl:WI(Han), liver, read-out: FC; summary of the method: as §2
[23] = Toxicity in Crl:WI(Han) rat assessed as effect on liver gene expression in liver at 100 to 1000 mg/kg/day, po via gavage for 7 days; type: organism-based; conditions: in vivo, 168 h; summary of the method: as §2

Sequence of Voltage-gated inwardly rectifying potassium channel KCNH2 (Q12809 whole entry): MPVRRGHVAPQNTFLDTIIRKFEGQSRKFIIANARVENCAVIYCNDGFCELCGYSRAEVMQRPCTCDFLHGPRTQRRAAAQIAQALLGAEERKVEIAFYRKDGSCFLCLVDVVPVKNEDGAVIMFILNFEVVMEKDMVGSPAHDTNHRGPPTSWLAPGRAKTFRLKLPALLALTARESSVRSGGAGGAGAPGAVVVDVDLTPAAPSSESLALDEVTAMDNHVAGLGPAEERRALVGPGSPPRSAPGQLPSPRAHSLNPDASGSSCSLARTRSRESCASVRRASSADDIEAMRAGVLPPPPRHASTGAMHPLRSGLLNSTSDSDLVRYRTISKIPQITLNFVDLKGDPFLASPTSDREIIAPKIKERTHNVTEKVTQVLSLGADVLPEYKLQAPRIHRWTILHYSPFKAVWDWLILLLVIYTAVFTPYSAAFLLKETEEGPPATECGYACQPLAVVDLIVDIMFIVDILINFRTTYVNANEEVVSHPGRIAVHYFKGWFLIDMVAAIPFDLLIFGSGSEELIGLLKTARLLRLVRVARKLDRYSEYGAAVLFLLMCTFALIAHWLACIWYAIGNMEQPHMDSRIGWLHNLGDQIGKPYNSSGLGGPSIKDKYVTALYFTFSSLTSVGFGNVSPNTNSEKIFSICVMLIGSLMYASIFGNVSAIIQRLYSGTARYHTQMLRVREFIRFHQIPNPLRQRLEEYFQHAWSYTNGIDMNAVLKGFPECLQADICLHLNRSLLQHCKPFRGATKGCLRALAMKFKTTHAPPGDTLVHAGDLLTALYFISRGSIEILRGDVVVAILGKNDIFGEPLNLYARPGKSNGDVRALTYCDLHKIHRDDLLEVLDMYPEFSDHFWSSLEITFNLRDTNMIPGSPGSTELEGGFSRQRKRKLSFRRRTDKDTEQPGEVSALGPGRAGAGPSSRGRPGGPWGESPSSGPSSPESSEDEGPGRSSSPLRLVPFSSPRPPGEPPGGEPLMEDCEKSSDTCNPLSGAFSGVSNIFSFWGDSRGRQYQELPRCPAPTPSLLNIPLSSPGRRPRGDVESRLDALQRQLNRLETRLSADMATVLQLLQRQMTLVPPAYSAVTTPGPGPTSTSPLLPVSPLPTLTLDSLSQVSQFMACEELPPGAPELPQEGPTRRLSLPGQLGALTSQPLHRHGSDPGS
Sequence of Cytochrome P450 3A4 (P08684 whole entry): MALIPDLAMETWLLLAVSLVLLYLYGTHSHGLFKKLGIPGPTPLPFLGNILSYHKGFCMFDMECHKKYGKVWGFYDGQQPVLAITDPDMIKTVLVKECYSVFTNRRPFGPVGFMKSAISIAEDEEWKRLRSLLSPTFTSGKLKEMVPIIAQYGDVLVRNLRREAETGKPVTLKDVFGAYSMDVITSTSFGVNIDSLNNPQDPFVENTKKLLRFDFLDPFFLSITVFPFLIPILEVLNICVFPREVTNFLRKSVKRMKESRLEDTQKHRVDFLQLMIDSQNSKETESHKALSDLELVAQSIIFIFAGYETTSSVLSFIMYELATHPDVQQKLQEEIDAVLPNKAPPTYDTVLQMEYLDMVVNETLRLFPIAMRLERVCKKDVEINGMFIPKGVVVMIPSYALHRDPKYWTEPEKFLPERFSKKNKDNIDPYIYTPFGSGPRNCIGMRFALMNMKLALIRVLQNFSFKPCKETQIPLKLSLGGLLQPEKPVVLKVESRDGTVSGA

COc1ccccc1-c1n[nH]c2nc(N[C@H]3CC[C@H](NS(=O)(=O)CCC(F)(F)F)CC3)nc(OC)c12
EC50 (Leishmania donovani [1]): 0.398 µM | CLH [2]: 1.1 mL/min/g | solubility kinetic [3]: 68 µM (≈ 35.9 µg/mL) | solubility at 4 h [4]: 25 to 130 µg/mL (≈ 47.3 to 246 µM) | pKa [5]: 4.1 | Activity (Leishmania donovani [6]): >95% | IC50 (Cytochrome P450 3A4): 6.31 µM | Activity [7]: Non-Toxic | Activity (Lymphoma cell line): Non-Toxic | IC50 [8]: 17.5 µM | Activity [9]: Toxic | Activity [10]: Toxic | Activity [11]: Toxic | Activity [12]: Toxic | Activity [13]: Toxic | Activity [14]: Toxic | Activity [15]: Toxic | Activity [16]: 11.3% | Activity [17]: Non-Toxic | selectivity ratio [18]: 12 | inhibition [19]: Active | MTD at 168 h [20]: 100 to 300 mg/kg | selectivity ratio [21]: 19 | Activity [22]: Toxic | fold induction at 168 h (CYP1A1): 43 | Activity [23]: Non-Toxic
